# This is a sample that favours compounds with a hit; in the whole collection about 2.9% have one here.
# NALP1 yeast inh – inhibitors of NALP1 inflammasome in yeast. hit rate 0.61% among 280,000. S. cerevisiae NALP1/ASC/caspase-1 growth, X-gal OD620, 72 h. AID 2071. inhibition, % at 10 µM; in the data active = inhibition mostly above about 24%, no sharp cut-off; inactive = mostly below about 32%
# FID counter – fluorescent intercalator displacement, NS3 helicase counter-screen; inhibition, % at 7.9 µM; hit rate 0.17% among 290,000; DNA fluorescent intercalator displacement, fluorescence; in the data active = inhibition above about 37%;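 also: 0% = vehicle and 100% = reference compound; higher means more ethidium bromide displaced from hairpin DNA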
# SUMO HTRF inh – blocks human SUMOylation mediated by UBC9 | P63279 | HTRF SUMOylation assay, SAE1/SAE2 + UBC9, in vitro | inhibition, % at 35 µM | hit rate 0.36% among 290,000 | AID 2006; in the data active = inhibition above about 50%, passing the limit was not always enough
# Target sequence (P63279 whole entry, looked up): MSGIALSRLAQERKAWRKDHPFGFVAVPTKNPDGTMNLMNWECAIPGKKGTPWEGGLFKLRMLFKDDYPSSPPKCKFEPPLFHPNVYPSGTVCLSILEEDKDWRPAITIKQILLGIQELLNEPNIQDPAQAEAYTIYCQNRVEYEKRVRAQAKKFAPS
# SUMO Mot1 rescue – blocks SUMOylation pathway, rescuing yeast Mot1-301 growth; S. cerevisiae Mot1-301 growth rescue, ATP luminescence, 38.5C; percent above DMSO median, 100 means doubled; growth rescue, % at 18.8 µM; hit rate 1% among 320,000; AID 2716;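 active = every valid replicate shows activation above 250% relative to neutral control wells; inactive = the rest, any valid replicate at or below 250%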;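 also: OY570 slx delta 5 strain wells were the positive control but not used for scaling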
# VIM-2 inh – blocks Pseudomonas aeruginosa VIM-2 metallo-beta-lactamase; inhibition, % at 5.6 µM; hit rate 0.89% among 290,000; purified VIM-2, nitrocefin hydrolysis, epi-absorbance fluorescence;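 active = inhibition above the mean of all tested compounds plus 3 SD, cutoff set per screening run, cut at about 7.5% in these data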;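 also: red hydrolysis product quenches plate fluorescence so inhibitors raise well fluorescence; 0% = enzyme with DMSO and 100% = DMSO without enzyme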
# IMP-1 inhibitor – inhibitors of Pseudomonas aeruginosa IMP-1 metallo-beta-lactamase; inhibition, % at 5.6 µM; hit rate 0.45% among 290,000; purified IMP-1, nitrocefin hydrolysis, epi-absorbance fluorescence;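 active = inhibition above the mean plus 3 SD of all compounds in the same screening run, cut at about 4.5% in these data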;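 also: 0% = IMP-1 with DMSO and 100% = DMSO wells lacking enzyme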
#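 System: purified IMP-1 / Input: IMP-1 dispensed at 0.2 nM / Medium: 50 mM HEPES pH 7.1, 50 µM ZnSO4, 0.05% Brij 35 / Timing: 15 min enzyme–compound preincubation, then 25 min nitrocefin reaction, 25 °C / Technique: plate fluorescence quenching by hydrolysis product, ex 480/em 530 nm / Repeats: singlicate testing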
# An asterisk follows results filed as active; i = inactive; . = no result shown.
SMILES,NALP1 yeast inh,FID counter,SUMO HTRF inh,SUMO Mot1 rescue,VIM-2 inh,IMP-1 inhibitor
c1ccc(NCc2cccnc2)cc1,-23.9,-0.8,15.9,292.5*,-2.1,-2.6
O=C(c1ccccc1)C1CCN(C(=O)c2ccco2)CC1,19.6,-8.7,3.6,132.2,-0.2,-0.7
N#CCCN1CCN(S(=O)(=O)c2ccc(C3CCCCC3)cc2)CC1,.,.,.,-10.4,.,.
O=C(CN1C(=O)NC2(CCCC2)C1=O)Nc1ccccc1-c1ccccc1,.,-7.7,21.8,-8.4,-1.3,-3.1
CN(C)S(=O)(=O)c1cc(NC(=O)COC(=O)c2nc(Cl)ccc2Cl)ccc1Cl,.,.,.,13.2,.,.
c1ccc(C2CC(c3ccccc3)n3ncnc3N2)cc1 (centres undefined),10.4,-12.3,-6.8,-2.7,-1.9,-0.8
O=C(/C=N/NC(=O)c1ccc(Cl)cc1Cl)c1ccccc1,.,-10.5,11.5,-6.7,-3.6,-3.3
c1ccc(CC2CCN(Cc3ccccn3)CC2)cc1,23.1,3.7,12.7,342.8*,-2.3,-4.3
O=C(O)c1cccc(CSc2ncccn2)c1,7.8,-0.4,-11.9,10.0,-2.1,-1.8
NC(=O)NC(=O)COC(=O)CNS(=O)(=O)c1ccc(F)c(F)c1F,4.9,-4.4,-5.7,-20.7,-1.9,-2.1
CC(=O)Nc1ccc(S(=O)(=O)N(C)CC(=O)Nc2ccc(F)c(F)c2F)cc1,.,.,.,4.5,.,.
Cc1cccc2[nH]c(CN(C)C(=O)CC3C(=O)NCCN3CC(C)(C)C)nc12 (centres undefined),1.9,-14.9,3.1,1.8,-1.9,-3.1
Fc1ccc(C2CC(c3ccccc3)Nc3ncnn32)cc1 (centres undefined),35.2*,-15.3,3.4,15.0,-1.4,0.0
O=C(Nc1ccccc1)C1=C[C@@H](C2CC2)C[C@@H](OCc2ccc(CO)cc2)O1,16.1,-22.8,9.4,-9.5,0.3,-1.3
CN1C2CCC1CC(OC(=O)C(CO)c1ccccc1)C2 (centres undefined),.,.,.,-14.1,.,.
Cc1ccc(SCc2ccc(C(=O)Nc3cccnc3)cc2)cc1,39.2,-6.5,-7.9,-14.6,1.9,14.7*
N#Cc1c(N2CCCC(O)C2)nc(N)c2c(N)nc3c(c12)CC(=O)N3C12CC3CC(CC(C3)C1)C2 (centres undefined),6.7,-14.1,99.4*,-7.9,-1.9,-2.5
CCOc1ccc(-n2c(C)nc3cc(C(=O)NCCCN4CCOCC4)ccc32)cc1,26.2*,8.7,-4.6,17.7,-1.6,0.2
COc1ccc(C2C(C(=O)Nc3cccc(OC)c3)c3ccccc3C(=O)N2C)cc1 (centres undefined),3.6,-8.1,2.0,3.5,-0.4,-2.7
CCCCn1c(N)c(N(CC(C)C)C(=O)c2oc3ccc(OCC)cc3c2C)c(=O)[nH]c1=O,36.3*,-35.0,4.4,-0.4,-3.0,-6.3
CCOC(=O)C1(Cc2ccc(OC)cc2)CCN(C(=O)CN2CCCCC2=O)CC1,-8.8,-25.9,-3.1,847.3,0.9,0.2
CCOc1ccc(C(=O)Nc2ccc(N3CCN(C)CC3)cc2)cc1,24.5,7.4,-0.3,-7.4,10.7*,-2.1
Cc1cc2c(cc1C)CSC(c1ccc3ccccc3c1O)SC2,8.3,1.3,14.5,-11.2,-1.4,1.3
O=C(COc1ccccc1Cc1ccccc1)NCCCN1CCOCC1,.,1.1,7.4,45.1,-2.6,-3.8
CCC(O)CC(C(=O)NNc1ccccc1)C(=O)NNc1ccccc1 (centres undefined),12.3,1.1,5.4,268.5*,-1.2,-1.0
SMILES,NALP1 yeast inh,FID counter,SUMO HTRF inh,SUMO Mot1 rescue,VIM-2 inh,IMP-1 inhibitor
CCc1ccc(C(=O)NNc2ccc(F)cc2F)cc1,.,-3.7,9.6,339.2*,-0.8,-3.7
NS(=O)(=O)c1ccc(S(=O)(=O)N2CCCC2)cc1,3.8,-1.1,14.3,-4.5,-0.8,-3.8
O=C(Nc1ccc(C(F)(F)F)cc1)N1CCN(c2ccnc3cc(Cl)ccc23)CC1,.,7.9,-34.2,43.2,-2.1,-4.7
CCOC(=O)c1c(N2C(=O)Nc3cc(Cl)c(Cl)cc3N2O)sc2c1CCCCC2,-0.8,1.5,41.5,-8.2,-3.1,-1.1
O=C(c1ccccc1O)N1N=C(c2ccccc2)CC1(O)C(F)(F)F (centres undefined),9.7,-9.0,7.7,i,0.0,-0.8
NCCCNc1nc(N)c([N+](=O)[O-])c(NC2CCCCC2)n1,11.2,6.8,-15.3,-12.1,-0.5,-0.8
Cc1c(CC(=O)O)c(=O)oc2c(C)c(OCc3ccccc3Br)ccc12,6.8,-9.8,61.7,7.8,0.6,6.9*
Cc1ccc(N/C(N)=N/c2nc3c(c(=O)[nH]2)CCCC3)c(C)c1,-10.3,-3.3,3.3,-2.5,-1.4,5.0*
COCCN(C(=O)Cc1coc2cc(C)c(C)cc12)c1c(N)n(Cc2ccccc2)c(=O)[nH]c1=O,.,.,.,9.6,.,.
CC(NC(=O)CN(c1ccc(Cl)cc1)S(C)(=O)=O)c1ccccc1 (centres undefined),10.8,-10.7,8.5,5.7,-0.5,0.1
CCOC(=O)C1=C(C)N(c2ccc(C)cc2)C(=O)/C1=C\c1ccc(O)c(OC)c1,11.7,-9.6,-2.1,131.9,5.2,-0.3
CCc1ccc(NC(=O)c2ccc3nc(N)sc3c2)cc1,39.7*,0.8,-8.2,-10.0,-0.4,-4.5
CN(C)CC#CCCCCCCC#CCN(C)C,18.1,11.6,-11.7,995.5*,-0.3,-3.2
O=C1CN=C(Nc2ccccc2Cl)N1c1ccccc1,33.8*,-3.6,14.1,-9.4,-2.6,-4.2
Cc1cc(C)cc(NC(=O)CN(c2ccc(F)cc2)S(C)(=O)=O)c1,10.5,-15.7,-1.2,-16.6,-3.2,7.4*
CC(=O)c1cccc(N(C(=O)Cn2nnc3ccccc32)C(C(=O)NCC2CCCO2)c2ccc(N3CCOCC3)cc2)c1 (centres undefined),-9.0,-25.9,-1.8,2.6,-0.2,-2.1
CC(=O)OCC1=C(C(=O)O)N2C(=O)[C@@H](NC(=O)Cc3cccs3)[C@H]2SC1,135.8*,-25.1,24.2,18.3,-1.3,-3.2
COc1ccc(Nc2cc(C)c3c(O)cccc3n2)cc1,.,14.4,-29.4,-0.5,8.8*,-1.2
Cc1ccc(O)c(-c2cc(-c3cccc(Br)c3)n[nH]2)c1,16.2,4.6,-0.3,280.3*,-4.8,-2.9
CC(C)CCNC(=O)C(NS(=O)(=O)c1ccc2c(c1)c(=O)n(C)c(=O)n2C)c1ccccc1 (centres undefined),44.0*,0.8,-6.3,5.6,-0.8,-0.8
Oc1c(CN2CCOCC2)cc(COCc2ccccc2)c2cccnc12,9.6,-2.9,-48.7,-5.0,7.7*,-5.6
CC(Oc1ccccc1)C(=O)OCC(=O)N1CC(=O)Nc2ccccc21 (centres undefined),24.1*,-0.8,-4.2,-7.6,-2.1,-1.7
O=C(CCn1c(=O)oc2ccccc21)NC1=NCCS1,9.5,-3.7,-46.8,342.0*,0.0,-3.4
OCCN=Cc1c(O)[nH]c2ccccc12,-4.9,-0.4,7.2,16.8,-3.0,-3.4
COc1ccc(-c2[nH]ncc2CN2CCC(OCc3cccnc3)CC2)c(F)c1,-1.3,8.2,13.1,60.5,-2.0,-0.5

# From PubChem BioAssay
